pEC50, pIC50: −log10 of the molar value. Calls of active or inactive are those of the source. No cut-off for these calls is given here.
What was measured:
[1] = Inhibition of HCV NS5B polymerase; design: species or system Hepacivirus hominis
Procedure, shortened: (§1)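 In vitro nucleotide incorporation assay using functionally active recombinant NS5B with a hairpin-like primed RNA substrate. Controls: enzyme without compound (positive) and enzyme with basilen blue (negative). Result reported as IC50.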

[2] = Cytotoxicity against Huh7 cells by MTS assay; format: cell-based; settings: human, huh-7
Procedure, shortened: (§2)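 MTS metabolic assay run on rapidly dividing and on stationary cells.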

DNA polymerase beta = DNA polymerase beta (Homo sapiens, UniProt P06746); assay: Inhibition of human DNA polymerase beta
[3] = Inhibition of calf thymus polymerase alpha; design: species or system Bos taurus
[4] = Inhibition of HIV reverse transcriptase; design: species or system Human immunodeficiency virus
Vero = assay: Cytotoxicity against Vero cells by MTS assay; format: cell-based; settings: chlorocebus sabaeus; procedure, shortened: as §2
[5] = Inhibition of helicase; design: species or system Homo sapiens
[6] = Inhibition of HCV 1a NS5B polymerase; design: species or system Hepatitis C virus subtype 1a
Procedure, shortened: (§3)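 In vitro nucleotide incorporation assay using functionally active recombinant NS5B enzyme and a hairpin-like primed RNA substrate. Enzyme without compound served as the positive control, and enzyme with basilen blue dye as the negative control. IC50 values were determined.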

Hepatitis C virus [7] = assay: Inhibition of HCV 1b NS5B polymerase; design: species or system Hepatitis C virus subtype 1b; procedure, shortened: as §1
[8] = Inhibition of HCV 3a NS5B polymerase; design: species or system Hepatitis C virus subtype 3a; procedure, shortened: as §3
Hepatitis C virus [9] = assay: Reduction of viral RNA in Huh7 cells containing HCV sub-genomic replicon after 3 days; format: functional, organism-based, Hepacivirus hominis; settings: Huh-7, 72 h
Homo sapiens = species: Homo sapiens; assay: Inhibition of human mitochondrial DNA polymerase gamma up to 80 uM
Hepatitis C virus [10] = assay: Reduction of viral protein in Huh7 cells containing HCV sub-genomic replicon after 3 days; format: functional, organism-based; settings: Hepacivirus hominis; Huh-7

Structure (SMILES) | pIC50 [1] | Activity [2] | other results
CCCC1(CC(=O)O)OCCc2c1[nH]c1c(F)ccc(C#N)c21 (centres undefined) | 6.00 |  | 
CCC[C@@]1(CC(=O)O)OCCc2c1[nH]c1c(Cl)ccc(CC)c21 | < 4.82 | > 50 µM | 
CCC[C@]1(CC(=O)O)OCCc2c1[nH]c1c(Cl)ccc(Cl)c21 | 7.22 | 33 µM | 
CCC[C@]1(CC(=O)O)OCCc2c1[nH]c1c(Cl)ccc(CC)c21 | 5.70 | > 50 µM | 
CCC[C@@]1(CC(=O)O)OCCc2c1[nH]c1c(Cl)ccc(Cl)c21 | 5.96 | 49 µM | 
CCCC1(CC(=O)O)OCCc2c1[nH]c1c(Cl)ccc(CC)c21 (centres undefined) | 5.52 | Not Active | pIC50 (DNA polymerase beta): < 4.00; pIC50 [3]: < 4.00; pIC50 [4]: < 4.00; Activity (Vero): Not Active; pIC50 [5]: < 4.12
CCC[C@@]1(CC(=O)O)OCCc2c1[nH]c1c(F)ccc(C#N)c21 | 5.28 | > 50 µM | 
CCCC1(CC(=O)O)OCCc2c1[nH]c1cccc(Cl)c21 (centres undefined) | 5.22 |  | 
CCCC1(CC(=O)OCC)OCCc2c1[nH]c1c(C)ccc(C#N)c21 (centres undefined) | < 4.52 |  | 
CCCC1(CC(=O)O)OCCc2c1[nH]c1c(Cl)ccc(Cl)c21 (centres undefined) | 6.57 |  | 
CCC[C@]1(CC(=O)O)OCCc2c1[nH]c1c(C)ccc(C#N)c21 | 6.48 |  | pIC50 [6]: 6.52; pIC50 (Hepatitis C virus [7]): 6.52; pIC50 [8]: 6.52; pEC50 (Hepatitis C virus [9]): 5.32; Activity (Homo sapiens): inactive; Activity (Hepatitis C virus [10]): Dose-dependent effect
CCc1ccc(Cl)c2[nH]c3c(c12)CCOC3(CC)CC(=O)O (centres undefined) | < 4.52 |  | 

Continued, in another order:

pIC50 [1] | Structure (SMILES) | Activity [2] | other results
6.20 | CCC[C@@]1(CC(=O)O)OCCc2c1[nH]c1c(C)cc(F)c(C#N)c21 | > 50 µM | 
6.92 | CCCC1(CC(=O)O)OCCc2c1[nH]c1c(C)cc(F)c(C#N)c21 (centres undefined) |  | 
7.10 | CCC[C@]1(CC(=O)O)OCCc2c1[nH]c1c(C)cc(F)c(C#N)c21 | > 50 µM | 
6.24 | CCCC1(CC(=O)O)OCCc2c1[nH]c1c(C)ccc(C#N)c21 (centres undefined) |  | 
6.36 | CCC[C@]1(CC(=O)O)OCCc2c1[nH]c1c(F)ccc(C#N)c21 | > 50 µM | 
5.62 | CCCC1(CC(=O)O)OCCc2c1[nH]c1c(C)ccc(C#N)c21 (single isomer, unassigned) | > 50 µM | 

— ChEMBL document CHEMBL1149284, “Discovery of pyrano[3,4-b]indoles as potent and selective HCV NS5B polymerase inhibitors” (J Med Chem, 2004)
